Assay results taken from PubChem BioAssay.
Calls of active or inactive are those of the source.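 The calls were made as follows, unless noted: active = viability at or under a set limit in both replicates, limit being median viability minus 3 SD (cut at about 48% in these data, passing the limit was not always enough); inconclusive = at or under the limit in just one replicate; inactive = at or above the limit in both replicates.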 Peptide text beside a SMILES is read from it.

Assays:
[1] = biological target: Pantothenate synthetase (Mycobacterium tuberculosis (strain ATCC 25618 / H37Rv)) (UniProt P9WIL5); assay: Coupled enzyme confirmation of inhibitors against recombinant Mtb PanC (AID 375; call rule not given here;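 also: 0% = full reaction with vehicle and 100% = no enzyme background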); conditions: coupled enzyme assay; at 10 µM, stronger effect = higher value
[2] = reduced viability of SK-BR-3 breast cancer cells – cell-based, 24 h, human, pilot screen (AID 572;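 active = viability at or below 10% of carrier control in both of two separate runs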;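 also: compound exposure lasted between 18 and 24 h rather than exactly 24 h; 100% = carrier-treated control wells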); conditions: SK-BR-3 viability, CellTiter-Glo luminescence, at 10 µM, stronger effect = lower value
[3] = HUVEC growth inhibition – cell-based, human, primary screen (AID 575;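 active = viability at or below 30% in both replicate assays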;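 also: 100% = median of untreated cell wells with 0.1% DMSO on each plate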); conditions: HUVEC proliferation, CellTiter-Glo luminescence, 72 h; at 10 µM; stronger effect = lower value
Outline: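 Test system: HUVEC primary cells. Quantity: 1250 endothelial cells in each well. Dosing: single-point 10 µM, DMSO 0.1% final. Incubation: 72 h treatment at 37 °C. Measured by: CTG luminescence. Control set: DMSO cell controls and MePR drug controls. Plate: collagen-coated 384-well format.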

[4] = H69AR cell proliferation blockers – human, duplicate replicates, primary screen (AID 580); conditions: H69AR lung tumor cells viability, ATP luminescence, 72 h; at 10 µM; stronger effect = lower value;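 also: 100% = mean luminescence of untreated wells and 0% = no signal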
[5] = MRP1 drug-resistance reversers in H69AR cells – cell-based, doxorubicin co-treatment, pilot screen (AID 601;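 active = viability loss from added drug above about 55%, and viability with drug at most 40%, in both replicates, limit read from the data, passing the limit was not always enough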); conditions: CellTiter-Glo, 72 h, at 10 µM; for differential viability (reversal): stronger effect = higher value
[6] = yeast transport mutant growth inhibition pilot in 384-well plates, post-Golgi transport modulator project (AID 636; in the data active = inhibition above about 31%); conditions: absorbance 615 nm, about 18 h, stronger effect = higher value
[7] = growth suppression of yeast trafficking mutant, preliminary HTS, modulators of trafficking downstream of Golgi apparatus project, 1536-format plate, OD 615 nm (AID 637; in the data active = inhibition above about 30%); conditions: yeast transport mutant growth, absorbance 615 nm, 18 h; stronger effect = higher value
[8] = H69AR cells + 2 uM doxorubicin, measured here: viability with 2 uM doxorubicin, stronger effect = lower value
[9] = H69AR cells, compound alone cytotoxicity

Chain of Pantothenate synthetase (Mycobacterium tuberculosis (strain ATCC 25618 / H37Rv)) (P9WIL5 whole entry, looked up): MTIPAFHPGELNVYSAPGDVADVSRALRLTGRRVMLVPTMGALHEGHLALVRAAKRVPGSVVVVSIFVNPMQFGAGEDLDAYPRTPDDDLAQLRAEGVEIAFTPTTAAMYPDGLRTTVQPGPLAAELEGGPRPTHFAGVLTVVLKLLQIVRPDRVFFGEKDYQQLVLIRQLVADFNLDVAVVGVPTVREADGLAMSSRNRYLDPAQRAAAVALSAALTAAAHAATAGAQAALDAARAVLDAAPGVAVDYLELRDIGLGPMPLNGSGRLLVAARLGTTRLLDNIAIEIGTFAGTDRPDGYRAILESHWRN

O=C(Cn1ncc2c3ccccc3n(Cc3ccc(F)cc3)c2c1=O)N1CCC2(CC1)OCCO2
98.4%: viability [5, 8]
89.2%: viability [5, 9]
inactive: inhibition [1] 7% | viability [2] 86% | viability [3] 96% | viability [4] 89.2% | differential viability (reversal) ([5]; H69AR cells + 2 uM doxorubicin) -9.23% | inhibition [6] -5.41% | inhibition [7] -2.55%

CCC(=NCC1CCCO1)c1c(O)n(Cc2ccccc2)c(=O)[nH]c1=O (centres undefined)
86.3%: viability [5, 9]
inactive: inhibition [1] 0% | viability [2] 91% | viability [3] 107% | viability [4] 86.3% | differential viability (reversal) ([5]; H69AR cells + 2 uM doxorubicin) -0.335% | inhibition [6] -4.29% | inhibition [7] 1.48%
86.7%: viability [5, 8]

CCN1c2nc3ccccn3c(=O)c2CC2(C(=O)N(C)C(=O)N(C)C2=O)C1C (centres undefined)
inactive: inhibition [1] 0% | viability [2] 119% | viability [3] 104% | viability [4] 96% | differential viability (reversal) ([5]; H69AR cells + 2 uM doxorubicin) 5.97% | inhibition [6] -9.18% | inhibition [7] 2.9%
90%: viability [5, 8]
96%: viability [5, 9]

CCCCn1c(O)c(C(C)=NC(Cc2c[nH]c3ccccc23)C(=O)OC)c(=O)[nH]c1=O (centres undefined)
93.7%: viability [5, 8]
96.5%: viability [5, 9]
inactive: inhibition [1] 1% | viability [2] 91% | viability [3] 84.5% | viability [4] 96.5% | differential viability (reversal) ([5]; H69AR cells + 2 uM doxorubicin) 2.8% | inhibition [6] -4.93% | inhibition [7] -2.1%

CCOCC(=O)NC1CCSC1=O (centres undefined)
93.8%: viability [5, 9]
inactive: inhibition [1] 0% | viability [2] 74% | viability [3] 99.4% | viability [4] 93.8% | differential viability (reversal) ([5]; H69AR cells + 2 uM doxorubicin) 0.265% | inhibition [6] -9.45% | inhibition [7] 5.16%
93.6%: viability [5, 8]

CC(C)C[C@H](NC(=O)[C@@H]1CCCN1C(=O)[C@@H](N)Cc1ccc(O)cc1)C(=O)NCC(N)=O (H-YPLG-NH2)
96.8%: viability [5, 8]
inactive: inhibition [1] 0% | viability [2] 105% | viability [3] 96.2% | viability [4] 97.6% | differential viability (reversal) ([5]; H69AR cells + 2 uM doxorubicin) 0.84% | inhibition [6] -2.73% | inhibition [7] 0.33%
97.6%: viability [5, 9]
